Converted amounts (≈) assume the structure as drawn.
Legend:
[1] = system: Mycobacterium tuberculosis; test: Antitubercular activity against Mycobacterium tuberculosis H37Rv after 4 days by MABA method; format: functional; conditions: 96 h
How it was run: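 Aerobic culture of H37Rv in microplate Alamar blue assay. MIC90 taken as the minimum concentration giving 90% growth inhibition. Each value is the mean of at least two independent determinations. Most compounds were tested as RS,SR diastereomer mixtures; a few were tested only as the pure R,S enantiomer.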

[2] = biological target: Voltage-gated inwardly rectifying potassium channel KCNH2 (Homo sapiens, UniProt Q12809); test: Inhibition of human ERG
Voltage-gated inwardly rectifying potassium channel KCNH2, sequence (Q12809 whole entry): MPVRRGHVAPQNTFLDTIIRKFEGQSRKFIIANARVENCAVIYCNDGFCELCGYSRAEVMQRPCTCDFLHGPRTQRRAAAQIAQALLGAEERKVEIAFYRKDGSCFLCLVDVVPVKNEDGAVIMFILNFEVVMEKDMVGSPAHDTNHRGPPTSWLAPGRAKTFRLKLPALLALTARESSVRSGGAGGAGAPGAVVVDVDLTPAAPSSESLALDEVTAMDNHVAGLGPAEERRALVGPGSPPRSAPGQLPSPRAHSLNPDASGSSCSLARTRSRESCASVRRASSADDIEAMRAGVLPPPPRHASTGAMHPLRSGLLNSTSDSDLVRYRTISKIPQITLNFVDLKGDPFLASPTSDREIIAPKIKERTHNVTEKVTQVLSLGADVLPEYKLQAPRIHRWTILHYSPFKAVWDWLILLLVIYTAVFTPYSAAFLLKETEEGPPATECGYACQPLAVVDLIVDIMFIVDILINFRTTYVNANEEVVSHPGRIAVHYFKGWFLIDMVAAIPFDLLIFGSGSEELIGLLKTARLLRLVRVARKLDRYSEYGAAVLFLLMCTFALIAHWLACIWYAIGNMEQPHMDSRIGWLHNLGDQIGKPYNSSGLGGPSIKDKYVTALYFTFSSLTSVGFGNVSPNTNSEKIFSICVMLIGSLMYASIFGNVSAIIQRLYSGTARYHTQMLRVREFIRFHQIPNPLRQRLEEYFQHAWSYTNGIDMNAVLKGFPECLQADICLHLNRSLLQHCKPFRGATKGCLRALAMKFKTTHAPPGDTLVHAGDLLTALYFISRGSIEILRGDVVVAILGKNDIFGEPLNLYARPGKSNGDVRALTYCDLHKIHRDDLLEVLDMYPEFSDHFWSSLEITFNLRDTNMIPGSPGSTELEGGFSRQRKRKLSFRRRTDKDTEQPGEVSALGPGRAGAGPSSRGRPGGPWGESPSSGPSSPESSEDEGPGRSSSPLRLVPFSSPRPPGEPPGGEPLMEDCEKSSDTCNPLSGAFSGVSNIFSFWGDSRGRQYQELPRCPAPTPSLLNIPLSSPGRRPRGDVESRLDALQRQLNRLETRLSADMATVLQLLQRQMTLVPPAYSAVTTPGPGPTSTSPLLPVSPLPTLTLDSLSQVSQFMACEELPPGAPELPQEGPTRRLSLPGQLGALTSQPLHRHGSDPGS

Row | SMILES | MIC90 [1] | IC50 [2]
1 | COc1cccc(C(c2cc3cc(N4CCOCC4)ccc3nc2OC)C(O)(CCN(C)C)c2cccc(OC(F)(F)F)c2)c1OC (configuration not stated) | 0.68 µg/mL (≈ 1.04 µM) | –
2 | C#Cc1ccc2nc(OC)c(C(c3ccccc3)C(O)(CCN(C)C)c3cccc(F)c3)cc2c1 (configuration not stated) | 0.36 µg/mL (≈ 0.768 µM) | –
3 | COc1cccc(C(c2cc3cc(Br)ccc3nc2OC)C(O)(CCN(C)C)c2cccc(F)c2)c1F (configuration not stated) | 0.1 µg/mL (≈ 0.175 µM) | –
4 | COc1cccc(C(c2cc3cc(N4CC5(COC5)C4)ccc3nc2OC)C(O)(CCN(C)C)c2cccc(OC(F)(F)F)c2)c1OC (configuration not stated) | 0.75 µg/mL (≈ 1.12 µM) | –
5 | COc1cccc(C(c2cc3cc(Br)ccc3nc2OC)C(O)(CCN(C)C)c2cccc(OC)c2OC)c1OC (configuration not stated) | 0.2 µg/mL (≈ 0.32 µM) | –
6 | COc1cccc(C(c2cc3cc(OC(F)(F)F)ccc3nc2OC)C(O)(CCN(C)C)c2cccc(OC(F)(F)F)c2)c1F (configuration not stated) | 1.1 µg/mL (≈ 1.71 µM) | –
7 | COc1nc2ccc(N3CC4(COC4)C3)cc2cc1[C@@H](c1ccccc1)[C@@](O)(CCN(C)C)c1cccc2ccccc12 | 0.71 µg/mL (≈ 1.24 µM) | –
8 | C#Cc1ccc2nc(OC)c(C(c3ccccc3)C(O)(CCN(C)C)c3cccc4ccccc34)cc2c1 (configuration not stated) | 0.48 µg/mL (≈ 0.959 µM) | –
9 | COc1nc2ccc(C(=O)N(C)C)cc2cc1C(c1ccccc1)C(O)(CCN(C)C)c1cccc2ccccc12 (configuration not stated) | 2.2 µg/mL (≈ 4.02 µM) | 6.3 µM
10 | COc1cccc([C@@H](c2cc3cc(N4CC[S+]([O-])CC4)ccc3nc2OC)[C@@](O)(CCN(C)C)c2cccc(F)c2)c1F | > 5 µg/mL | –
11 | COc1nc2ccc(OC(F)(F)F)cc2cc1C(c1ccccc1)C(O)(CCN(C)C)c1cccc2ccccc12 (configuration not stated) | 0.24 µg/mL (≈ 0.428 µM) | –
12 | COc1nc2ccc(N(C)S(=O)(=O)c3ccccc3)cc2cc1[C@@H](c1ccccc1)[C@@](O)(CCN(C)C)c1cccc(F)c1 | 4.1 µg/mL (≈ 6.68 µM) | –
13 | CCc1ccc2nc(OC)c(C(c3ccccc3)C(O)(CCN(C)C)c3cccc4ccccc34)cc2c1 (configuration not stated) | 0.23 µg/mL (≈ 0.456 µM) | –
14 | COc1cccc([C@@H](c2cc3cc(SC)ccc3nc2OC)[C@@](O)(CCN(C)C)c2cccc(F)c2)c1F | 0.13 µg/mL (≈ 0.241 µM) | –
15 | COc1cccc(C(c2cc3cc(C#N)ccc3nc2OC)C(O)(CCN(C)C)c2cccc(Cl)c2)c1F (configuration not stated) | 0.13 µg/mL (≈ 0.243 µM) | –
16 | COc1nc2ccc(Br)cc2cc1C(c1ccccc1)C(O)(CCN(C)C)c1cccc(F)c1 (configuration not stated) | 0.23 µg/mL (≈ 0.439 µM) | –
17 | COc1nc2ccc(Br)cc2cc1[C@@H](c1ccccc1)[C@@](O)(CCN(C)C)c1cccc2ccccc12 [BEDAQUILINE] | 0.09 µg/mL (≈ 0.162 µM) | –
18 | COc1cccc(C(c2cc3cc(Br)ccc3nc2OC)C(O)(CCN(C)C)c2cccc(Cl)c2)c1F (configuration not stated) | 0.07 µg/mL (≈ 0.119 µM) | –
19 | CO/N=C/c1ccc2nc(OC)c([C@@H](c3ccccc3)[C@](O)(CCN(C)C)c3cccc4ccccc34)cc2c1 | 0.21 µg/mL (≈ 0.394 µM) | 2.2 µM

Row | SMILES | MIC90 [1] | IC50 [2]
20 | COc1nc2ccc(C3CC3)cc2cc1C(c1ccccc1)C(O)(CCN(C)C)c1cccc2ccccc12 (configuration not stated) | 0.13 µg/mL (≈ 0.252 µM) | –
21 | C=Cc1ccc2nc(OC)c(C(c3ccccc3)C(O)(CCN(C)C)c3cccc4ccccc34)cc2c1 (configuration not stated) | 1.9 µg/mL (≈ 3.78 µM) | –
22 | COc1nc2ccc(I)cc2cc1C(c1ccccc1)C(O)(CCN(C)C)c1cccc2ccccc12 (configuration not stated) | 0.2 µg/mL (≈ 0.332 µM) | –
23 | COc1nc2ccc(CN(C)C)cc2cc1C(c1ccccc1)C(O)(CCN(C)C)c1cccc2ccccc12 (configuration not stated) | 3.7 µg/mL (≈ 6.93 µM) | 4.8 µM
24 | COc1cccc([C@H](c2cc3cc(N(C)S(=O)(=O)N(C)C)ccc3nc2OC)[C@@](O)(CCN(C)C)c2cccc(F)c2)c1OC | 1.13 µg/mL (≈ 1.76 µM) | –
25 | COc1cccc(C(c2cc3cc(N4CC5(COC5)C4)ccc3nc2OC)C(O)(CCN(C)C)c2cccc(F)c2)c1OC (configuration not stated) | 0.66 µg/mL (≈ 1.1 µM) | –
26 | COc1cccc(C(c2cc3cc(C#N)ccc3nc2OC)C(O)(CCN(C)C)c2cccc(OC(F)(F)F)c2)c1OC (configuration not stated) | 0.21 µg/mL (≈ 0.353 µM) | –
27 | COc1nc2ccc(Cl)cc2cc1C(c1ccccc1)C(O)(CCN(C)C)c1cccc2ccccc12 (configuration not stated) | 0.71 µg/mL (≈ 1.39 µM) | 6.9 µM
28 | COc1cccc([C@@H](c2cc3cc(N4CCS(=O)(=O)CC4)ccc3nc2OC)[C@@](O)(CCN(C)C)c2cccc(F)c2)c1F | > 5 µg/mL | –
29 | COc1cccc(C(c2cc3cc(F)ccc3nc2OC)C(O)(CCN(C)C)c2cccc(OC(F)(F)F)c2)c1F (configuration not stated) | 0.21 µg/mL (≈ 0.364 µM) | –
30 | COc1cccc([C@H](c2cc3cc(N4CCS(=O)(=O)CC4)ccc3nc2OC)[C@@](O)(CCN(C)C)c2cccc(F)c2)c1OC | > 5 µg/mL | –
31 | COc1nc2ccc(/C=N/O)cc2cc1C(c1ccccc1)C(O)(CCN(C)C)c1cccc2ccccc12 (configuration not stated) | 6 µg/mL (≈ 11.5 µM) | 3.5 µM
32 | COc1cccc(C(c2cc3cc(N4CCOCC4)ccc3nc2OC)C(O)(CCN(C)C)c2cccc(OC(F)(F)F)c2)c1F (configuration not stated) | 0.14 µg/mL (≈ 0.218 µM) | –
33 | COc1cccc([C@@H](c2cc3cc(N4CC5(COC5)C4)ccc3nc2OC)[C@@](O)(CCN(C)C)c2cccc(C)c2)c1F | 1.1 µg/mL (≈ 1.88 µM) | –
34 | COc1cccc(C(c2cc3cc(Br)ccc3nc2OC)C(O)(CCN(C)C)c2cccc(OC(F)(F)F)c2)c1F (configuration not stated) | 0.09 µg/mL (≈ 0.141 µM) | –
35 | COc1cccc(C(O)(CCN(C)C)C(c2cc3cc(C#N)ccc3nc2OC)c2cccc(OC)c2F)c1 (configuration not stated) | 0.09 µg/mL (≈ 0.17 µM) | –
36 | COc1cccc(C(c2cc3cc(Br)ccc3nc2OC)C(O)(CCN(C)C)c2cccc(C)c2)c1F (configuration not stated) | 0.04 µg/mL (≈ 0.0705 µM) | –
37 | COc1cccc(C(c2cc3cc(N4CC5(COC5)C4)ccc3nc2OC)[C@@](O)(CCN(C)C)c2cccc(F)c2)c1F (single isomer, unassigned) | 0.51 µg/mL (≈ 0.865 µM) | –

Reference: ChEMBL document CHEMBL4130520 (ACS Med Chem Lett, 2017)
